Drawing on the array DNA melting data of Ke et al. (doi:10.1101/2024.01.08.574731), this text covers folding enthalpy and Tm for 37 sequences.

The nature of data set [1]: folding enthalpy; higher = less favourable; fluorescence melt of hairpins on a sequencing array, two-state fit. The settings on record: sodium 0.088 M. The essentials: (§1)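 Two-state fits, bootstrapped, provided melting temperature and folding enthalpy from Cy3 fluorescence normalised to pre-quench Cy3 and to control constructs. Library hairpins with annealed Cy3 and quencher oligos were imaged on a sequenced MiSeq flow cell in 50 mM Na-HEPES pH 8.0, 25 mM NaCl, at 2.5 °C intervals up to 60 °C. Four replicates were combined with inverse-variance weighting. A 9.35 °C upward shift was applied to fitted temperatures to match UV melts.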

Data set [2] in a line: melting temperature; fluorescence melt of hairpins on a sequencing array, two-state fit, raised by 9.35 °C to match UV melts. The note with it: sodium 0.088 M. Summed up:
as §1

As for GGCTACGAAAGTAGGGCC ((((((....)))..))), the folding enthalpy in data set [1] is -15.7 kcal/mol. The Tm in data set [2] stood at 47.1 °C.
The corresponding values for GGCTACGAAAGTATGCC ((((((....))).))) are -37.8 kcal/mol and 54.6 °C.
The like results for GGCTAGGGAAACCCAGCC ((((.((....)).)))) were, in that order, -39.4 kcal/mol and 52.1 °C.
The like results for GGCTATCCGAAAGGAGCC (((..(((....)))))) were, in that order, -27.3 kcal/mol and 47.1 °C.
Turning to GGCTATCGAAAGATCGCC (((.(((....))).))), the folding enthalpy in data set [1] was -30.8 kcal/mol. For the same sequence, in data set [2], the Tm came to 50.6 °C.
The like results for GGCTATGCGAAAGCAGCC (((..(((....)))))) were, in that order, -27.3 kcal/mol and 55.6 °C.
Turning to GGCTCAGCGAAAGCTGCC (((..(((....)))))), the folding enthalpy in data set [1] is -12.3 kcal/mol. In addition, the Tm in data set [2] amounted to 44.2 °C.
In the case of GGCTCCACGAAAGTGGCC (((..(((....)))))), in data set [1], the folding enthalpy is -11.8 kcal/mol. Also, in data set [2], the Tm was 37.6 °C.
For GGCTCCGAAAGGAAGCC ((((((....))).))), the folding enthalpy in data set [1] is -37.7 kcal/mol. In data set [2], the Tm was 64.1 °C.
As for GGCTCCGAAAGGATGCC ((((((....))).))), in data set [1], the folding enthalpy is -31 kcal/mol. Also, the Tm in data set [2] turned out to be 62.6 °C.
For the sequence GGCTCGACGAAAGTCGCC (((..(((....)))))), in data set [1], the folding enthalpy is -8 kcal/mol. In data set [2], the Tm is 35.1 °C.
The corresponding values for GGCTCGGGAAACCGGGCC (((.(((....))).))) are -38.4 kcal/mol and 66 °C.
GGCTCGGGAAACCGGGTC (.(.(((....))).).): the folding enthalpy in data set [1] was -28.2 kcal/mol. The Tm in data set [2] is 46.9 °C.
The corresponding values for GGCTCTCGAAAGAGTGCC (((.(((....))).))) are -49.1 kcal/mol and 58.1 °C.
The corresponding values for GGCTCTGAAAAGAGCC ((((((....)))))) are -38.3 kcal/mol and 68.9 °C.
For the sequence GGCTCTGGAAACAGGGCC (((.(((....))).))), the folding enthalpy in data set [1] was -27.7 kcal/mol. Moreover, the Tm in data set [2] was 58.1 °C.
The like results for GGCTGAGGAAACTCAGTC (.(((((....))))).) were, in that order, -41.6 kcal/mol and 51.3 °C.
The corresponding values for GGCTGAGGAAACTCGGCC (((.(((....))).))) are -46.7 kcal/mol and 58.3 °C.
The corresponding values for GGCTGAGGAAACTTAGCC ((((.((....)).)))) are -36.3 kcal/mol and 50.2 °C.
On to GGCTGAGGAAACTTGGCC (((..((....))..))), for which the folding enthalpy in data set [1] was -30.8 kcal/mol. For the same sequence, the Tm in data set [2] was determined as 43.8 °C.
Regarding GGCTGCGAAAGCACAGCC ((((((....)))..))), the folding enthalpy in data set [1] is -25.6 kcal/mol. Moreover, in data set [2], the Tm was determined as 57.8 °C.
The like results for GGCTGCGAAAGCACGGCC ((((((....)))..))) were, in that order, -23.4 kcal/mol and 53.5 °C.
As to GGCTGCGAAAGCACTGCC ((((((....)))..))), the folding enthalpy in data set [1] was -20.5 kcal/mol. Moreover, in data set [2], the Tm came out at 50.9 °C.
As to GGCTGCGAAAGCAGGGCC ((((((....)))..))), the folding enthalpy in data set [1] is -13 kcal/mol. Further, the Tm in data set [2] turned out to be 53.1 °C.
For the sequence GGCTGCGAAAGCATCGCC ((((((....)))..))), in data set [1], the folding enthalpy was -21.8 kcal/mol. Moreover, in data set [2], the Tm came to 48.5 °C.
For the sequence GGCTGGACGAAAGTCGCC (((..(((....)))))), the folding enthalpy in data set [1] is -20.2 kcal/mol. Further, the Tm in data set [2] stood at 52.5 °C.
With GGCTGGGGAAACCCGGCC (((.(((....))).))), the folding enthalpy in data set [1] is -39.7 kcal/mol. In addition, the Tm in data set [2] was 66.6 °C.
The like results for GGCTGGGGAAACTCGGCC (((.(.(....).).))) were, in that order, -36.5 kcal/mol and 49.4 °C.
The corresponding values for GGCTTACCGAAAGGTGCC (((..(((....)))))) are -23.1 kcal/mol and 50.2 °C.
GGCTTAGGAAACTAAACC ((.((((....)))).)): in data set [1], the folding enthalpy was -15.7 kcal/mol. Besides, in data set [2], the Tm amounted to 31.8 °C.
The corresponding values for GGCTTAGGAAACTAAGTC (.(((((....))))).) are -32.5 kcal/mol and 44.4 °C.
The like results for GGCTTAGGAAACTGAGCC ((((.((....)).)))) were, in that order, -44.6 kcal/mol and 50.4 °C.
GGCTTCCGAAAGGAGCC (((.(((....)))))): in data set [1], the folding enthalpy was -37.1 kcal/mol. Further, in data set [2], the Tm turned out to be 60 °C.
The like results for GGCTTCGAAAGAACAGCC ((((((....)))..))) were, in that order, -29.7 kcal/mol and 43.1 °C.
The like results for GGCTTCGAAAGAAGAGCC ((((((....)))..))) were, in that order, -21.8 kcal/mol and 45.3 °C.
The corresponding values for GGCTTCGAAAGAAGTGCC ((((((....)))..))) are -16.1 kcal/mol and 42.6 °C.
Consider GGCTTCGCGAAAGCGGCC (((..(((....)))))), for which the folding enthalpy in data set [1] was -16.4 kcal/mol. Moreover, in data set [2], the Tm came out at 48.8 °C.
